H69AR growth 86K – blocks growth of human H69AR lung tumor cells; 85,000 tested, 6% active; H69AR lung tumor viability, ATP luminescence, 72 h; hits give low values; viability, % at 10 µM;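 active = viability at or below 40%; inactive = viability above 40%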;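 note: multidrug resistant small cell line overexpressing MRP-1 efflux transporter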
bCat KO growth – beta-catenin-lacking colon tumor cell growth suppression; HCT116 beta-catenin knockout viability, CellTiter-Glo, 60 h; hits give low values; viability, % at 10 µM; 140,000 tested, 1.5% active; AID 818;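 active = viability at or under a set limit, the compound median less 4 SD, cut at about 6% in these data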
Lung fibro prol – blocks proliferation of human lung fibroblasts | LL 47 human lung fibroblast viability, ATP luminescence; hits give low values | AID 719 | viability, % at 10 µM | 85,000 tested, 1.1% active;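 active = viability at or below 50% in the single dose screen; inactive = viability above 50%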;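 note: compound exposure lasted 72 h before the ATP readout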
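Test system: LL 47 human lung fibroblasts / Quantity: 1,150 cells in each well / Medium: IMEM growth medium with 15% fetal bovine serum / Incubation: 72 h compound exposure at 37 °C after overnight plating / Detection: CellTiter-Glo luminescence measuring cellular ATP / Read-out: % viability versus median cells-only luminescence / Benchmarks: cell-only wells, no compound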
Pyk2 oligo antag – blocks oligomerization of human Pyk2 in cells; Q14289; Q293 cells, Pyk2 FERM NanoBiT luminescence; hits give low values; z-score (the deposit names both 25 µM and 10 µM); 99,000 tested, 0.83% active; AID 1347419;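 active = Z-score of -3 or lower, scaled per plate to the spread of control and sample wells; inactive = z-score above -3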;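 note: negative z-score means lost luminescence so less FERM oligomerization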
Target sequence (Q14289 whole entry, looked up): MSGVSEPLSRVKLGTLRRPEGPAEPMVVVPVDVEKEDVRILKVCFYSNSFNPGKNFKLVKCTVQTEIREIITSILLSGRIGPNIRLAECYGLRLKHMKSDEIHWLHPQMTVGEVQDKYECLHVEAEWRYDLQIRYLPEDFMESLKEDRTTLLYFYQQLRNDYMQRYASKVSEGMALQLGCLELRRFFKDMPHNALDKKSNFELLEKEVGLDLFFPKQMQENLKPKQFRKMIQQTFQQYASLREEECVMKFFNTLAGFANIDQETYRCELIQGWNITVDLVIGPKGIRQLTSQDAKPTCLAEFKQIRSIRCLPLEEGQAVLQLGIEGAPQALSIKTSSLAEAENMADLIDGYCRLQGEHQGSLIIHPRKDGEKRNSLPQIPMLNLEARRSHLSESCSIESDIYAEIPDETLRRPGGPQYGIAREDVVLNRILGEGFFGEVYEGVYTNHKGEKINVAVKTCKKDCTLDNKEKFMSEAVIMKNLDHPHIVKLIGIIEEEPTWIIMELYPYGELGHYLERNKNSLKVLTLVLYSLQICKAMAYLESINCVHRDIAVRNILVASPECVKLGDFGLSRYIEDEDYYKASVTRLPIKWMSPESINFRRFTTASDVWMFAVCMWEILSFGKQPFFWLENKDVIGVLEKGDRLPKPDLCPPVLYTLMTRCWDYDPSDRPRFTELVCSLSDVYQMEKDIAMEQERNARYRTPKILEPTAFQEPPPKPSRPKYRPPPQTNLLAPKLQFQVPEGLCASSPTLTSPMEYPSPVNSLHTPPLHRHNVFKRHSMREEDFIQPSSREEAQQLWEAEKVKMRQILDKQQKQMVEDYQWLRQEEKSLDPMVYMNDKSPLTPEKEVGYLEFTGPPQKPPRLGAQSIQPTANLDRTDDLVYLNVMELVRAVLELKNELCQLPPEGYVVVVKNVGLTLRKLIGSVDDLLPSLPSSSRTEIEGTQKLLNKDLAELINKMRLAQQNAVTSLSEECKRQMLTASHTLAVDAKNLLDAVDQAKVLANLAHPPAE
HUVEC inhibit – inhibitors of human endothelial cell proliferation | HUVEC proliferation, CellTiter-Glo luminescence, 72 h; hits give low values | viability, % at 10 µM (by protocol) | 86,000 tested, 1.1% active | AID 648;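 active = viability at or below 30%; inactive = viability above 30%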
PTEN del growth – growth suppressors of cells with PTEN tumor suppressor deletion; HCT116 PTEN-null viability, CellTiter-Glo, 60 h; hits give low values; viability, % at 10 µM; 140,000 tested, 1.2% active; AID 827;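 active = viability at or below a set limit, 4 SD under the median of all tested compounds, cut at about 3.7% in these data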;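 note: PTEN knockout HCT116 line with beta catenin targeted HCT116 as companion control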
A number is an active result; . = inactive; / = no result shown. Only a selection was taken, and hits are over-represented in it overall.

SMILES	H69AR growth 86K	bCat KO growth	Lung fibro prol	Pyk2 oligo antag	HUVEC inhibit	PTEN del growth
O=C(CC(NC(=O)c1ccccc1)c1ccccc1)Nc1cccc2ccccc12 (stereo unspecified)	/	.	/	/	/	.
COc1ccc2c(c1)c(=O)oc1cc3occ(C(C)(C)C)c3cc12	13	.	.	.	.	.
CC(C)(C)C(=O)NCCc1nc2ccccc2n1CC(=O)c1ccc(Cl)cc1	/	.	/	/	/	.
CC(C)OCCCNC(=O)c1cccc(NC(=O)c2ccccc2)c1	/	.	/	.	/	.
CC(SCc1ccccc1)C(=O)NN=C1CCN(C)CC1 (stereo unspecified)	/	.	/	.	/	.
CCc1ccc2c(c1)C1(NN=C(c3cccc4ccccc34)S1)C(=O)N2 (stereo unspecified)	18.9	.	34.5	.	.	.
O=C(Nc1ccc(Cc2ccncc2)cc1)C1CC1	.	.	/	.	.	.
Cc1ccc2c(CC(=O)NCc3ccco3)coc2c1C	27	.	.	.	.	.
CCc1cccc2c1NC(=O)C21N2CCCC2C(C(=O)c2ccc3ccccc3c2)C12C(=O)Nc1ccccc12 (stereo unspecified)	/	.	/	/	/	.
CCCCCN1CSC(=S)N(Cc2ccccc2)C1	/	5.6	/	/	/	3.3
CC(=O)Nc1ccc(NC(=O)COC(=O)c2c(C)nn(-c3ccccc3)c2C)cc1	/	.	/	/	/	.
COc1cccc2cc(-c3cn4ccc(C)cc4n3)c(=O)oc12	.	/	.	.	.	/
CCOC(=O)c1ccc(NC(=O)CSc2nnc(Cn3c(=O)sc4ccccc43)n2C)cc1	15.6	.	.	/	.	.
Oc1ccc(-c2[nH]ncc2-c2ccc(Cl)cc2)c(O)c1	.	.	.	.	.	.
CN(C)S(=O)(=O)c1ccc2nnn(OCC(=O)NC34CC5CC(CC(C5)C3)C4)c2c1	/	.	/	.	/	.
O=C(/C=C/c1ccc(Cl)cc1)NCc1ccco1	/	.	/	/	/	.
Cc1ccc(NC(=O)c2cc([N+](=O)[O-])ccc2NCc2cccnc2)cc1Cl	/	.	/	-3.7	/	.
Cc1ccccc1C(=O)OC1OC(=O)C(Cl)=C1N1CCOCC1 (stereo unspecified)	/	.	/	/	/	.
O=Cc1ccc(Sc2nnc(-c3ccccc3)o2)c([N+](=O)[O-])c1	2.0	.	.	.	2.4	.
CCCCCCCCOC(=O)C1=C(C)Nc2nnnn2C1c1cccs1 (stereo unspecified)	.	.	.	.	2.5	.
COc1ccc(N(CC(=O)Nc2nc3ccc(C)cc3s2)S(=O)(=O)c2c(C)nn(C)c2C)cc1	15	.	.	/	.	.
CC1(C)CC(=O)C2=C(C1)N(c1ccccc1)C(N)=C(C#N)C2c1cccnc1 (stereo unspecified)	35.5	.	.	.	.	.
COCCN1C(=O)C(CC(=O)Nc2ccc(C(C)=O)cc2)SC1=Nc1ccccc1 (stereo unspecified)	/	.	/	.	/	.
C/C(=N\NC(=O)CCCNc1ccc(C)cc1)c1ccccn1	/	5.8	/	/	/	.
Cc1ccc(N=C(NO)c2nonc2N)cc1	.	.	.	.	.	.
SMILES	H69AR growth 86K	bCat KO growth	Lung fibro prol	Pyk2 oligo antag	HUVEC inhibit	PTEN del growth
COc1cc2c(=O)n(-c3ccc(C)cc3)c(=O)n(CC(=O)c3ccc4c(c3)OCO4)c2cc1OC	.	.	.	.	.	.
COc1ccccc1NC(=O)c1ccc(N)cc1	.	.	.	.	.	.
Cc1ccccc1-c1nc(CN2CCC(C(=O)NC3CCN(Cc4ccccc4)CC3)CC2)c(C)o1	22.5	/	.	/	9.9	/
CCOc1cc(C2C(C#N)=C(N)OC(C)=C2C(C)=O)c(Br)c(Br)c1OC(C)C (stereo unspecified)	3.2	.	.	.	.	.
CC(O)C1CCC2C3CC[C@H]4CC(O)CCC4(C)C3CC3(OCCO3)C12C (stereo partly specified)	/	.	/	.	/	.
COc1cccc2oc(-c3ccco3)cc(=O)c12	/	.	/	/	/	.
Cc1cc(C)nc(Sc2c(C)nn(-c3ccccc3)c2C)n1	.	.	.	.	.	.
Cc1[nH]nc2c1C(C1CC=CCC1)C(C#N)=C(N)O2 (stereo unspecified)	.	.	.	.	.	.
CC(=O)C1(C)OC(N)=C(C#N)C(c2ccccc2)C1(C#N)C#N (stereo unspecified)	37.6	.	.	.	.	.
CSc1nc2c(c(-c3ccccc3)c1C#N)CCC2	.	/	.	.	.	/
CCOC(=O)CCC(NC(=O)CCCC(=O)NC(CCC(=O)OCC)C(=O)OCC)C(=O)OCC (stereo unspecified)	/	.	/	/	/	.
CN1CCN(c2cc3c(c4c2[nH]c2ccccc24)C(=O)CC(C)(C)C3)CC1	0.9	1.4	18.7	/	3.3	1.8
Cc1ccc(-n2c(SCC(=O)Nc3ccc4cn[nH]c4c3)nnc2-c2ccco2)cc1	32	.	.	.	.	.
Cc1cc2c(cc1C)CSC(c1c(O)ccc3ccccc13)SC2	1.6	4.6	.	.	1.7	.
CN(C)CCOc1ncnc2c1oc1ccccc12	.	.	.	.	.	.
C#CCOC(=O)C(NC(=O)c1ccccc1)=C1CCCCC1	.	.	.	.	.	.
Cc1ccc(S(=O)(=O)Oc2ccc3c(c2)O/C(=C\c2cccnc2)C3=O)cc1	25	.	.	-3	.	.
Cc1nn(-c2cc(N3CCCCCC3)ccc2[N+](=O)[O-])c(=O)c2ccccc12	.	.	.	-4.14	.	.
COc1cc(S(=O)(=O)N2CCN(c3ccccc3)CC2)ccc1Cl	.	.	.	.	.	.
CCCCCOc1ccc(CSC(=N)N)cc1[N+](=O)[O-]	/	1.9	/	.	/	1.3
COc1ccc(C(NC(=O)C(C)C)c2c(O)ccc3ccccc23)cc1OC (stereo unspecified)	/	.	/	/	/	.
Clc1ccc2nnnc(-c3ccccc3)c2c1	/	3.7	/	/	/	3.1
CCc1cc(-c2n[nH]c(C)c2-c2nc3ccccc3n2C)c(O)c(CN2CCN(C)CC2)c1O	16.1	.	/	.	.	.
O=C1CN(C(=O)COC(=O)c2ccc(N3CCCCCC3)c([N+](=O)[O-])c2)c2ccccc2N1	/	.	/	/	/	.
CCC(=O)Nc1ccc(S(=O)(=O)Nc2ccc(Cl)nn2)cc1	/	.	/	/	/	.
SMILES	H69AR growth 86K	bCat KO growth	Lung fibro prol	Pyk2 oligo antag	HUVEC inhibit	PTEN del growth
CCOc1ccc(CCNC(=O)C2CCN(S(=O)(=O)N3CCC(C)CC3)CC2)cc1OCC	/	.	/	/	/	.
CC(C)Cc1nc2oc3c(NCc4cccnc4)ncnc3c2c2c1CCC2	/	.	/	.	/	.
OCCNCc1cc(Br)ccc1OCc1ccc(Cl)cc1Cl	/	4.7	/	.	/	.
COC(C)(C)[C@H](O)COc1c2ccoc2cc2oc(=O)ccc12	/	0.6	/	/	/	0.7
O=C(Nc1ccc(Cl)cc1)c1cc2nc(-c3ccco3)cc(C(F)(F)F)n2n1	/	.	.	.	.	.
C/C(=N\NC(=S)NCc1ccccc1)c1ccccc1	/	.	/	/	/	.
CC(=O)O[C@]1(C(C)=O)CC[C@H]2[C@@H]3C[C@H](C)C4=CC(=O)CC[C@]4(C)[C@H]3CC[C@@]21C	5.1	.	.	/	.	.
O=C(Nc1cccc(F)c1)NC1CC2CCCC(C1)N2C1CC1 (stereo unspecified)	.	.	.	.	.	.
CC(NCc1ccc(-c2ccccc2)cc1)C(O)c1ccccc1 (stereo unspecified)	/	2.8	/	/	/	.
